Data reported in ChEMBL document CHEMBL1144102, “New cytotoxic polyacetylenes from the marine sponge Petrosia” (1999).
Converted amounts (≈) assume the structure as drawn.

Legend:
Assay type in all cases: functional
A549 = assay: Cytotoxicity against human A549 cells by MTT assay; details: read-out: ED50 (the source's name)
SK-OV-3 = assay: Cytotoxicity against human SKOV3 cells by MTT assay; details: read-out: ED50 (the source's name)
SK-MEL-2 = assay: Cytotoxicity against human SK-MEL-2 cells by MTT assay; details: read-out: ED50 (the source's name)
XF498 = assay: Cytotoxicity against human XF498 cells by MTT assay; details: read-out: ED50 (the source's name)
HCT-15 = assay: Cytotoxicity against human HCT-15 cells by MTT assay; details: read-out: ED50 (the source's name)
Simian virus 40 [1] = assay: Antiviral activity against SV40 virus assessed as inhibition of DNA replication at 125 uM; details: Betapolyomavirus macacae
Procedure, shortened: (§1)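 Cell-free SV40 origin DNA replication: mixtures contained 40 mM creatine phosphate-di-Tris (pH 7.7), creatine kinase, 7 mM MgCl2, 0.5 mM DTT, 4 mM ATP, 200 µM UTP/GTP/CTP, 100 µM dATP/dGTP/dCTP, 25 µM [3H]dTTP, SV40 T-Ag, SV40 origin plasmid (pUC) and replication proteins. Incubated 90 min at 37 °C, then acid-insoluble radioactivity counted.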

Simian virus 40 [2] = assay: Antiviral activity against SV40 virus assessed as inhibition of DNA replication at 250 uM; details: Betapolyomavirus macacae; procedure, shortened: as §1
Simian virus 40 [3] = assay: Antiviral activity against SV40 virus assessed as inhibition of DNA replication at 500 uM; details: Betapolyomavirus macacae; procedure, shortened: as §1

| Compound | EC50 (A549) | EC50 (SK-OV-3) | EC50 (SK-MEL-2) | EC50 (XF498) | EC50 (HCT-15) | inhibition at 125 µM (Simian virus 40 [1]) | inhibition at 250 µM (Simian virus 40 [2]) | inhibition at 500 µM (Simian virus 40 [3]) |
| --- | --- | --- | --- | --- | --- | --- | --- | --- |
| C#C/C=C\CCCCCCCCCCCCC/C=C\CCCC/C=C\CCCCC#C[C@@H](O)C#CCCCCCC/C=C/[C@H](O)C#C [NOR-3S,14S-PETROCORTYNE A] | 7.3 µg/mL (≈ 11.4 µM) | 4.4 µg/mL (≈ 6.86 µM) | 3.8 µg/mL (≈ 5.93 µM) | 6.1 µg/mL (≈ 9.52 µM) | 3.5 µg/mL (≈ 5.46 µM) | 12% | 47% | 70% |
| C#C/C=C\CCCCCCCCCCCCC/C=C/C(=O)CCCC/C=C\CCCCC#C[C@@H](O)C#CCCCCCC/C=C/[C@H](O)C#C [PETROTETRAYNDIOL C] | > 10 µg/mL | 4.2 µg/mL (≈ 6.28 µM) | 4.1 µg/mL (≈ 6.13 µM) | 12.7 µg/mL (≈ 19 µM) | 5.7 µg/mL (≈ 8.52 µM) | 45% | 46% | 81% |
